Source: ChEMBL document CHEMBL1122701, “Antiestrogens. 2. Structure-activity studies in a series of 3-aroyl-2-arylbenzo[b]thiophene derivatives leading to [6-hydroxy-2-(4-hydroxyphenyl)benzo[b]thien-3-yl] [4-[2-(1-piperidinyl)ethoxy]-phenyl]methanone hydrochloride (LY156758), a remarkably effective estrogen antagonist with only minimal …” (1984)
Values joined by “and” are separate entries in the source; they are usually repeats but may differ in a detail not shown here. Equal values may be shown once.

Assays:
[1] = system: Rattus norvegicus; test: The compound was tested for the % change of tumor area at 10 mg/kg dose after peroral administration (experiment-2); conditions: route oral
[2] = system: Rattus norvegicus; test: The compound was tested for no of tumors without change at 10 mg/kg dose after peroral administration (experiment-I); format: functional; conditions: route oral
Method in brief: (§1)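 DMBA-induced mammary tumors in female Sprague-Dawley rats. Compound given orally twice daily in PEG-400:water (1:1) for 21 days; controls received vehicle alone. Tumors measured by caliper at start and weekly; area is largest × smallest diameter. Tumors scored as complete or partial remission, no change or progression. Mean ± SE.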

[3] = system: Rattus norvegicus; test: The compound was tested for the no of tumors at 10 mg/kg dose finish of the experiment after peroral administration (experiment-2); format: functional; conditions: route oral
Method in brief: as §1

[4] = system: Rattus norvegicus; test: The compound was tested for the progression of no of tumors at 1 mg/kg dose after peroral administration (experiment-I); format: functional; conditions: route oral
Method in brief: as §1

[5] = system: Rattus norvegicus; test: The compound was tested for no of tumors with complete remission at 10 mg/kg dose after peroral administration (experiment-I); format: functional; conditions: route oral
Method in brief: as §1

[6] = system: Rattus norvegicus; test: The compound was tested for the no of tumors at 1 mg/kg dose finish of the experiment after peroral administration (experiment-I); format: functional; conditions: route oral
Method in brief: as §1

[7] = system: Rattus norvegicus; test: The compound was tested for the no of tumors at 10 mg/kg dose start of the experiment after peroral administration (experiment-I); format: functional; conditions: route oral
Method in brief: as §1

[8] = system: Rattus norvegicus; test: The compound was tested for no of tumors with complete remission at 10 mg/kg dose after peroral administration (experiment-2); format: functional; conditions: route oral
Method in brief: as §1

[9] = system: Rattus norvegicus; test: The compound was tested for the growth of mammary tumors in rats at 1 mg/kg dose after peroral administration at the end of the exp-1; format: functional; conditions: route oral
Method in brief: as §1

[10] = system: Rattus norvegicus; test: The compound was tested for no of tumors without change at 10 mg/kg dose after peroral administration (experiment-2); format: functional; conditions: route oral
Method in brief: as §1

[11] = system: Rattus norvegicus; test: The compound was tested for no of tumors with partial remission at 1 mg/kg dose after peroral administration (experiment-I); format: functional; conditions: route oral
Method in brief: as §1

[12] = system: Rattus norvegicus; test: The compound was tested for the progression of no of tumors at 10 mg/kg dose after peroral administration (experiment-I); format: functional; conditions: route oral
Method in brief: as §1

[13] = system: Rattus norvegicus; test: The compound was tested for the no of tumors at 10 mg/kg dose start of the experiment after peroral administration (experiment-2); format: functional; conditions: route oral
Method in brief: as §1

[14] = system: Rattus norvegicus; test: The compound was tested for the % change of tumor area at 1 mg/kg dose after peroral administration (experiment-I); format: functional; conditions: route oral
Method in brief: as §1

[15] = system: Rattus norvegicus; test: The compound was tested for no of tumors without change at 1 mg/kg dose after peroral administration (experiment-I); format: functional; conditions: route oral
Method in brief: as §1

[16] = system: Rattus norvegicus; test: The compound was tested for no of tumors with partial remission at 10 mg/kg dose after peroral administration (experiment-2); format: functional; conditions: route oral
Method in brief: as §1

[17] = system: Rattus norvegicus; test: The compound was tested for the no of tumors at 1 mg/kg dose start of the experiment after peroral administration (experiment-I); format: functional; conditions: route oral
Method in brief: as §1

[18] = system: Rattus norvegicus; test: The compound was tested for no of tumors with complete remission at 1 mg/kg dose after peroral administration (experiment-I); format: functional; conditions: route oral
Method in brief: as §1

[19] = system: Rattus norvegicus; test: The compound was tested for the progression of no of tumors at 10 mg/kg dose after peroral administration (experiment-2); format: functional; conditions: route oral
Method in brief: as §1

[20] = system: Rattus norvegicus; test: The compound was tested for the no of tumors at 10 mg/kg dose finish of the experiment after peroral administration (experiment-I); format: functional; conditions: route oral
Method in brief: as §1

[21] = system: Rattus norvegicus; test: The compound was tested for no of tumors with partial remission at 10 mg/kg dose after peroral administration (experiment-I); format: functional; conditions: route oral
Method in brief: as §1

[22] = organism: Rattus norvegicus; test: The compound was tested for uterotropic activity in immature rats(Dosage 0.1 ug); format: functional
Method in brief: (§2)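 Holtzman rats, immature (19-20 days, 40-45 g), in groups of six. Compound given subcutaneously in corn oil as a daily per-rat dose for 3 days. Rats killed on day 4 and uterine wet weight recorded to the nearest 0.1 mg.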

[23] = organism: Rattus norvegicus; test: The compound was tested for uterotropic activity in immature rats(Dosage 1 ug); format: functional
Method in brief: as §2

[24] = organism: Rattus norvegicus; test: The compound was tested for uterotropic activity in immature rats(Dosage 10 ug); format: functional
Method in brief: as §2

[25] = organism: Rattus norvegicus; test: The compound was tested for anti-uterotrophic activity in immature rats(Dosage 1 ug); format: functional
Method in brief: (§3)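 Holtzman rats, immature (19-20 days, 40-45 g), in groups of six. Each rat received estradiol 1 µg/day sc in corn oil plus compound sc in corn oil as a daily per-rat dose, for 3 days. Rats killed on day 4. Inhibition of estradiol-driven uterine wet weight (weighed to 0.1 mg).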

[26] = organism: Rattus norvegicus; test: The compound was tested for anti-uterotrophic activity in immature rats(Dosage 100 ug); format: functional
Method in brief: as §3

[27] = organism: Rattus norvegicus; test: The compound was tested for anti-uterotrophic activity in immature rats(Dosage 1000 ug); format: functional
Method in brief: as §3

[28] = organism: Rattus norvegicus; test: The compound was tested for uterotropic activity in immature rats(Dosage 1000 ug); format: functional
Method in brief: as §2

[29] = organism: Rattus norvegicus; test: The compound was tested for uterotropic activity in immature rats(Dosage 100 ug); format: functional
Method in brief: as §2

[30] = organism: Rattus norvegicus; test: The compound was tested for anti-uterotrophic activity in immature rats(Dosage 10 microg); format: functional
Method in brief: as §3

[31] = system: Rattus norvegicus; test: The compound was tested for serum LH level in rats at 1 mg/kg dose after peroral administration; format: functional, organism-based; parameters: dose 1 mg/kg
[32] = system: Rattus norvegicus; test: The compound was tested for serum prolactin level in rats at 10 mg/kg dose after peroral administration; format: functional, organism-based; parameters: dose 10 mg/kg
[33] = system: Rattus norvegicus; test: The compound was tested for serum prolactin level in rats at 1 mg/kg dose after peroral administration exp1; format: functional, organism-based; parameters: dose 1 mg/kg
[34] = system: Rattus norvegicus; test: The compound was tested for serum prolactin level in rats at 1 mg/kg dose after peroral administration; format: functional, organism-based; parameters: dose 1 mg/kg
[35] = system: Rattus norvegicus; test: The compound was tested for the growth of mammary tumors in rats at 10 mg/kg dose after peroral administration at the end of the exp-2; format: functional; conditions: route oral
Method in brief: as §1

[36] = system: Rattus norvegicus; test: The compound was tested for the growth of tumors at 10 mg/kg dose start of the experiment after peroral administration (experiment-2); format: functional; conditions: route oral
Method in brief: as §1

[37] = system: Rattus norvegicus; test: The compound was tested for the growth of tumors at 10 mg/kg dose finish of the experiment after peroral administration (experiment-2); format: functional; conditions: route oral
Method in brief: as §1

Cl.O=C(c1ccc(OCCN2CCCCC2)cc1)c1c(-c2ccc(O)cc2)sc2cc(O)ccc12 [RALOXIFENE HYDROCHLORIDE]
% change tumor area [1]: 417%
No. of tumours [2]: 2
No. of tumours [3]: 5
No. of tumours [4]: 2
No. of tumours [5]: 1
No. of tumours [6]: 9
No. of tumours [7]: 9
No. of tumours [8]: 4
Tumor area [9]: 33.3 mm**2 and <77.3 mm**2
No. of tumours [10]: 1
No. of tumours [11]: 2
No. of tumours [12]: 4
No. of tumours [13]: 9
% change tumor area [14]: 132% and 378%
No. of tumours [15]: 4
No. of tumours [16]: 2
No. of tumours [17]: 9
No. of tumours [18]: 1
No. of tumours [19]: 2
No. of tumours [20]: 13
No. of tumours [21]: 2

C[C@]12CC[C@@H]3c4ccc(O)cc4CC[C@H]3[C@@H]1CC[C@@H]2O [ESTRADIOL]
Mean uterine weight [22]: 82.3 mg

O=C(c1ccc(OCCN2CCCCC2)cc1)c1c(-c2ccc(O)cc2)sc2cc(O)ccc12 [RALOXIFENE]
Mean uterine weight [23]: 48.6 mg
Mean uterine weight [24]: 42.2 mg
Mean uterine weight [25]: 48.7 mg
Mean uterine weight [26]: 32.5 mg
Mean uterine weight [27]: 28.9 mg
Mean uterine weight [28]: 35.4 mg
Mean uterine weight [29]: 42.7 mg
Mean uterine weight [30]: 36.7 mg

O=C(c1ccc(OCCN2CCCC2)cc1)c1c(-c2ccc(O)cc2)sc2cc(O)ccc12 [LY-117018]
Mean uterine weight [23]: 55.1 mg
Mean uterine weight [24]: 46.6 mg
Mean uterine weight [25]: 61.7 mg
Mean uterine weight [26]: 42.7 mg
Mean uterine weight [27]: 36.1 mg
Mean uterine weight [28]: 40.7 mg
Mean uterine weight [29]: 43.9 mg
Mean uterine weight [30]: 44.5 mg

O=C(c1ccc(OCCN2CCCCCC2)cc1)c1c(-c2ccc(O)cc2)sc2cc(O)ccc12
Mean uterine weight [23]: 52.7 mg
Mean uterine weight [24]: 46.6 mg
Mean uterine weight [25]: 56.3 mg
Mean uterine weight [26]: 39.7 mg
Mean uterine weight [27]: 36.7 mg
Mean uterine weight [28]: 40.1 mg
Mean uterine weight [29]: 43.9 mg
Mean uterine weight [30]: 52.7 mg

O=C(c1ccc(OCCN2CCCCC2)cc1)c1c(-c2ccc(O)cc2)sc2cc(O)ccc12
Serum LH level [31]: 3.08e-05 mg/mL and 2.77e-05 mg/mL
Serum prolactin level [32]: 0.000711 mg/mL
Serum prolactin level [33]: 0.000204 mg/mL
Serum prolactin level [34]: 7.24e-05 mg/mL

CCN(CC)CCOc1ccc(C(=O)c2c(-c3ccc(O)cc3)sc3cc(O)ccc23)cc1
Mean uterine weight [23]: 45.4 mg
Mean uterine weight [24]: 53.6 mg
Mean uterine weight [25]: 56.2 mg
Mean uterine weight [26]: 66.4 mg
Mean uterine weight [27]: 66 mg
Mean uterine weight [28]: 66.5 mg
Mean uterine weight [29]: 67.6 mg
Mean uterine weight [30]: 61.3 mg

CC/C(=C(\c1ccccc1)c1ccc(OCCN(C)C)cc1)c1ccccc1 [TAMOXIFEN]
% change tumor area [1]: 7
Tumor area [35]: 43.4 mm**2 and <46.4 mm**2
Mean uterine weight [23]: 38.9 mg
Mean uterine weight [24]: 64.8 mg
Mean uterine weight [25]: 64.1 mg
No. of tumours [8]: 3
Mean uterine weight [26]: 72.1 mg
No. of tumours [10]: 2
Serum prolactin level [32]: 0.000126 mg/mL
Mean uterine weight [27]: 74.1 mg
No. of tumours [16]: 3
No. of tumours [36]: 11
No. of tumours [37]: 7
No. of tumours [19]: 3
Mean uterine weight [28]: 70.1 mg
Mean uterine weight [29]: 65.6 mg
Mean uterine weight [30]: 62.1 mg

CN(C)CCOc1ccc(C(=O)c2c(-c3ccc(O)cc3)sc3cc(O)ccc23)cc1
Mean uterine weight [23]: 44.6 mg
Mean uterine weight [24]: 55 mg
Mean uterine weight [25]: 54.7 mg
Mean uterine weight [26]: 64.7 mg
Mean uterine weight [27]: 70.8 mg
Mean uterine weight [28]: 71.5 mg
Mean uterine weight [29]: 66 mg
Mean uterine weight [30]: 54.3 mg

CC(C)N(CCOc1ccc(C(=O)c2c(-c3ccc(O)cc3)sc3cc(O)ccc23)cc1)C(C)C
Mean uterine weight [23]: 37.3 mg
Mean uterine weight [24]: 50 mg
Mean uterine weight [25]: 60.1 mg
Mean uterine weight [26]: 69.5 mg
Mean uterine weight [27]: 70.2 mg
Mean uterine weight [28]: 60.4 mg
Mean uterine weight [29]: 62.1 mg
Mean uterine weight [30]: 58.7 mg
